Laboratory results published in ChEMBL document CHEMBL5360580 (Eur J Med Chem, 2023).
Active and inactive are the calls of the source. No cut-off for these calls is given here.

Key:
[1] = Subacute toxicity in ICR mouse assessed as mortality at 50 to 200 mg/kg, po qd administered for 10 days; assay type: organism-based; settings: in vivo, 240 h, dose 50-200 mg/kg, time 10 day
Procedure, shortened: (§1)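 Male ICR mice (18–20 g), ten per group, received oral doses once daily for ten days, with a control group alongside. Body weight, food intake and behaviour were observed daily. Animals were fasted before dissection, and heart, liver, spleen, lung, kidney and administration site were collected for organ weight and histology.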

[2] = Subacute toxicity in ICR mouse assessed as change in kidney histology at 50 to 200 mg/kg, po qd administered for 10 days; assay type: organism-based; settings: in vivo, 240 h, dose 50-200 mg/kg, time 10 day; procedure, shortened: as §1
[3] = Observed AUC (0 to infinity) in ICR mouse at 30 mg/kg, po measured upto 24 hrs by LC-MS/MS analysis; assay type: ADME, organism-based; parameters: dose 30 mg/kg, time < 24 hrs, route po; settings: in vivo
Procedure, shortened: (§2)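 Male-unspecified ICR (CD-1) mice, N = 3 per group, were fasted 12 h. Compound in DMSO/0.5% HMPC (5/95, v/v) was given orally at 30 mg/kg or intravenously at 2.5 mg/kg. Femoral-vein blood was drawn at 0.25, 0.5, 1, 2, 4, 8 and 24 h, and serum analyte levels were measured by LC-MS/MS.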

[4] = Cmax in ICR mouse at 30 mg/kg, po measured upto 24 hrs by LC-MS/MS analysis; assay type: ADME, organism-based; parameters: dose 30 mg/kg, time < 24 hrs, route po; settings: in vivo; procedure, shortened: as §2
[5] = Oral bioavailability in ICR mouse at 30 mg/kg measured upto 24 hrs by LC-MS/MS analysis; assay type: ADME, organism-based; settings: in vivo; procedure, shortened: as §2
Vero C1008 [6] = assay: Downregulation of BECN1 level in African green monkey Vero E6 cells at 10 uM measured after 16 hrs by Western blotting analysis; assay type: functional, cell-based; settings: Chlorocebus sabaeus
Procedure, shortened: (§3)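 Vero-E6 cells in DMEM with 10% FBS were cultured overnight at 37 °C, 5% CO2, then treated with a concentration series for 16 h. Lysates were made in RIPA on ice and equalised for protein by BCA. Blots were probed for SKP2 or Beclin-1 plus β-actin and detected by ECL. The band-intensity ratio to β-actin was normalised to DMSO control.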

[7] = Half life in ICR mouse at 30 mg/kg, po measured upto 24 hrs by LC-MS/MS analysis; assay type: ADME, organism-based; settings: in vivo; procedure, shortened: as §2
Vero C1008 [8] = assay: Downregulation of BECN1 level in African green monkey Vero E6 cells at 1 to 3 uM measured after 16 hrs by Western blotting analysis; assay type: functional, cell-based; settings: Chlorocebus sabaeus, dose 1-3 µM; procedure, shortened: as §3
[9] = Observed MRT (0 to infinity) in ICR mouse at 2.5 mg/kg, iv measured upto 24 hrs by LC-MS/MS analysis; assay type: ADME, organism-based; settings: in vivo, iv, 2.5 mg/kg, 24 h; procedure, shortened: as §2
[10] = Subacute toxicity in ICR mouse assessed as change in heart histology at 50 to 200 mg/kg, po qd administered for 10 days; assay type: organism-based; settings: in vivo, 240 h, dose 50-200 mg/kg, time 10 day; procedure, shortened: as §1
[11] = Subacute toxicity in ICR mouse assessed as change in organ weight at 50 to 200 mg/kg, po qd administered for 10 days; assay type: organism-based; settings: in vivo, 240 h, dose 50-200 mg/kg, time 10 day; procedure, shortened: as §1
[12] = AUClast in ICR mouse at 30 mg/kg, po measured upto 24 hrs by LC-MS/MS analysis; assay type: ADME, organism-based; parameters: dose 30 mg/kg, time < 24 hrs, route po; settings: in vivo; procedure, shortened: as §2
[13] = Subacute toxicity in ICR mouse assessed as change in lung histology at 50 to 200 mg/kg, po qd administered for 10 days; assay type: organism-based; settings: in vivo, 240 h, dose 50-200 mg/kg, time 10 day; procedure, shortened: as §1
[14] = Subacute toxicity in ICR mouse assessed as change in spleen histology at 50 to 200 mg/kg, po qd administered for 10 days; assay type: organism-based; settings: in vivo, 240 h, dose 50-200 mg/kg, time 10 day; procedure, shortened: as §1
[15] = Subacute toxicity in ICR mouse assessed as change in body weight at 50 to 200 mg/kg, po qd administered for 10 days; assay type: organism-based; settings: in vivo, 240 h, dose 50-200 mg/kg, time 10 day; procedure, shortened: as §1
Vero C1008 [16] = assay: Cytotoxicity against African green monkey Vero E6 cells assessed as reduction in cell viability measured after 48 hrs by CCK-8 assay; assay type: toxicity, cell-based; settings: chlorocebus sabaeus, vero c1008, 48 h
[17] = Observed MRT (0 to infinity) in ICR mouse at 30 mg/kg, po measured upto 24 hrs by LC-MS/MS analysis; assay type: ADME, organism-based; settings: in vivo; procedure, shortened: as §2
SARS-CoV-2 [18] = assay: Antiviral activity against SARS-CoV-2 infected in African green monkey Vero E6 cells assessed as inhibition of viral replication incubated for 24 hrs by IFA assay; assay type: functional, organism-based; settings: Severe acute respiratory syndrome coronavirus 2, Vero C1008, 24 h
Vero C1008 [19] = assay: Downregulation of SKP2 level in African green monkey Vero E6 cells at 0.3 to 10 uM measured after 16 hrs by Western blotting analysis; assay type: functional, cell-based; settings: Chlorocebus sabaeus, dose 0.3-10 µM; procedure, shortened: as §3
[20] = AUClast in ICR mouse at 2.5 mg/kg, iv measured upto 24 hrs by LC-MS/MS analysis; assay type: ADME, organism-based; parameters: dose 2.5 mg/kg, time < 24 hrs, route iv; settings: in vivo, 24 h; procedure, shortened: as §2
[21] = Subacute toxicity in ICR mouse assessed as change in liver histology at 50 to 200 mg/kg, po qd administered for 10 days; assay type: organism-based; settings: in vivo, 240 h, dose 50-200 mg/kg, time 10 day; procedure, shortened: as §1
SARS-CoV-2 [22] = assay: Antiviral activity against SARS-CoV-2 infected in African green monkey Vero E6 cells assessed as inhibition of viral replication at 1 uM incubated for 24 hrs by IFA assay relative to control; assay type: functional; settings: Severe acute respiratory syndrome coronavirus 2, Vero C1008
[23] = Selectivity index, ratio of CC50 for cytotoxicity against African green monkey Vero E6 to EC50 for antiviral activity against SARS-CoV-2 infected in African green monkey Vero E6 cells; assay type: toxicity, cell-based, Vero C1008; settings: read-out: Ratio CC50/EC50
[24] = Half life in ICR mouse at 2.5 mg/kg, iv measured upto 24 hrs by LC-MS/MS analysis; assay type: ADME, organism-based; settings: in vivo, iv, 2.5 mg/kg, 24 h; procedure, shortened: as §2
[25] = Aqueous solubility of compound at 0.5 mg/mL in presence of acetonitrile by HPLC analysis; assay type: physicochemical; settings: buffer
Procedure, shortened: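 Compound was suspended in water, vortexed vigorously and filtered through a 0.22 μm membrane. The filtrate was diluted 2-fold with 80% acetonitrile and analysed by reversed-phase amide HPLC. Concentration was read against a standard curve prepared from a 0.5 mg/mL solution in 80% acetonitrile. Single determination.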

[26] = Observed AUC (0 to infinity) in ICR mouse at 2.5 mg/kg, iv measured upto 24 hrs by LC-MS/MS analysis; assay type: ADME, organism-based; parameters: dose 2.5 mg/kg, time < 24 hrs, route iv; settings: in vivo, 24 h; procedure, shortened: as §2

## O=C(Nc1ccc(OC(F)(F)F)cc1)c1cc(Cl)c(F)cc1O
[1]
  Activity: Non-Toxic
[2]
  Activity: Non-Toxic
[3]
  AUC: 5579 ng·h/mL
[4]
  Cmax: 2376 ng/mL
[5]
  bioavailability: 12.7%
Vero C1008 [6]
  Activity: Active
[7]
  t1/2: 3.33 h
Vero C1008 [8]
  Activity: Active
[9]
  MRT: 1.94 h
[10]
  Activity: Non-Toxic
[11]
  Activity: Non-Toxic
[12]
  AUClast: 5547 ng·h/mL
[13]
  Activity: Non-Toxic
[14]
  Activity: Non-Toxic
[15]
  Activity: Non-Toxic
Vero C1008 [16]
  CC50: 4730 nM
[17]
  MRT: 4.41 h
SARS-CoV-2 [18]
  EC50: 1000 nM
Vero C1008 [19]
  Activity: Active
[20]
  AUClast: 3646 ng·h/mL
[21]
  Activity: Non-Toxic
SARS-CoV-2 [22]
  inhibition at 1 µM: 91%
[23]
  selectivity ratio: 4.73
[24]
  t1/2: 4.6 h
[25]
  solubility: 0.1 µg/mL
[26]
  AUC: 3678 ng·h/mL
